According to ChEMBL document CHEMBL3352359, “Cycloartane triterpenoids and their glycosides from the rhizomes of Cimicifuga foetida” (J Nat Prod, 2014):

Assays:
Type in all cases: functional, cell-based
[1] = Cytotoxicity against human HL60 cells after 48 hrs by MTT assay; conditions: HL-60, 48 h
Outline: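 HL-60 suspension cells were grown in DMEM with 10% FBS at 37 °C under 5% CO2. They were seeded at 1 × 10^5 cells/mL in 96-well plates just before compound addition, then exposed in triplicate to graded concentrations for 48 h, with cisplatin as positive control. MTT absorbance was read at 570 nm against 630 nm reference. IC50 was calculated by the Reed–Muench method.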

[2] = Cytotoxicity against human H460 cells after 48 hrs by MTT assay; conditions: NCI-H460, 48 h
Outline: (§1)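 Adherent cells grown in DMEM with 10% FBS at 37 °C under 5% CO2. Cells were seeded in 96-well plates and left 12 h to attach, then exposed in triplicate to a range of compound concentrations for 48 h, with cisplatin as positive control. MTT read-out was absorbance at 570 nm (reference 630 nm). IC50 was derived by the Reed–Muench method.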

[3] = Cytotoxicity against human SMMC-7721 cells after 48 hrs by MTT assay; conditions: SMMC-7721, 48 h; outline: as §1
HeLa = experiment: Cytotoxicity against human HeLa cells after 48 hrs by MTT assay; outline: as §1
MCF7 = experiment: Cytotoxicity against human MCF7 cells after 48 hrs by MTT assay; conditions: MCF7, 48 h; outline: as §1

In the case of `CC(=O)O[C@@H]1C[C@@]23C[C@@]24CC[C@H](O[C@@H]2OC[C@@H](O)[C@H](O)[C@H]2O)C(C)(C)[C@@H]4CC[C@H]3[C@]2(C)C[C@@H]3OC(C(O)C(C)(C)O)=C[C@@H](C)[C@@H]3[C@@]12C` (stereo not given in full), the IC50 [1] is reported as > 10 µM, the IC50 [2] is reported as > 10 µM and the IC50 [3] is reported as > 10 µM. For the same compound, the IC50 (HeLa) was > 10 µM and the IC50 (MCF7) was > 10 µM.

In the case of `CC(=O)O[C@@H]1CO[C@@H](O[C@H]2CC[C@]34C[C@]35CC[C@]3(C)[C@H]6[C@H](C)C[C@H]7O[C@@]6(O[C@@H]7C(C)(C)OC(C)=O)[C@H](O)[C@@]3(C)[C@@H]5CC[C@H]4C2(C)C)[C@H](O)[C@H]1O`, the IC50 [1] is reported as > 10 µM, the IC50 [2] is reported as > 10 µM and the IC50 [3] is reported as 6.3 µM. The IC50 (HeLa) was > 10 µM and the IC50 (MCF7) was > 10 µM.

For `CC(=O)O[C@@H]1C[C@@]23C[C@@]24CC[C@H](O[C@@H]2OC[C@@H](O)[C@H](O)[C@H]2O)C(C)(C)[C@@H]4CC[C@H]3[C@]2(C)C[C@@H]3O[C@](O)(C(=O)C(C)C)C[C@@H](C)[C@@H]3[C@@]12C`, the IC50 [1] was > 10 µM, the IC50 [2] was > 10 µM and the IC50 [3] was > 10 µM. For the same compound, the IC50 (HeLa) was > 10 µM and the IC50 (MCF7) was > 10 µM.

With `CC(=O)O[C@@H]1[C@@H](O)[C@H](O[C@H]2CC[C@]34C[C@]35CC[C@]3(C)[C@H]6[C@H](C)C[C@H]7O[C@@]6(O[C@@H]7C(C)(C)OC(C)=O)[C@H](O)[C@@]3(C)[C@@H]5CC[C@H]4C2(C)C)OC[C@H]1O` the IC50 [1] was > 10 µM, the IC50 [2] was > 10 µM and the IC50 [3] was 5.5 µM. The IC50 (HeLa) was > 10 µM and the IC50 (MCF7) was > 10 µM.

With `C=C(C)[C@@H](O)C(=O)C[C@@H](C)[C@H]1C(=O)C[C@@]2(C)C3=CC[C@H]4C(C)(C)[C@@H](O[C@@H]5OC[C@@H](O)[C@H](O)[C@H]5O)CC[C@@]45C[C@]35[C@@H](O)C[C@]12C` the IC50 [1] was > 10 µM, the IC50 [2] was > 10 µM and the IC50 [3] was > 10 µM. For the same compound, the IC50 (HeLa) was > 10 µM and the IC50 (MCF7) was > 10 µM.

In the case of `C[C@H](CC(=O)[C@H](O)C(C)(C)O)[C@H]1C(=O)C[C@@]2(C)C3=CC[C@H]4C(C)(C)[C@@H](O[C@@H]5OC[C@@H](O)[C@H](O)[C@H]5O)CC[C@@]4(O)CC3=CC[C@]12C`, the IC50 [1] is reported as > 10 µM, the IC50 [2] is reported as > 10 µM and the IC50 [3] is reported as > 10 µM. For the same compound, the IC50 (HeLa) was > 10 µM and the IC50 (MCF7) was > 10 µM.

In the case of `C[C@@H]1C[C@H]2O[C@@]3(O[C@@H]2C(C)(C)O)[C@H](O)[C@@]2(C)[C@@H]4CC[C@H]5C(C)(C)[C@@H](O[C@@H]6OC[C@@H](O)[C@H](O)[C@H]6O)CC[C@@]56C[C@@]46C[C@@H](O)[C@]2(C)[C@@H]13`, the IC50 [1] is reported as > 10 µM, the IC50 [2] is reported as > 10 µM and the IC50 [3] is reported as > 10 µM. The IC50 (HeLa) was > 10 µM and the IC50 (MCF7) was > 10 µM.

For `CC(=O)O[C@@H]1C[C@@]23C[C@@]24CC[C@H](O[C@@H]2OC[C@@H](O)[C@H](O)[C@H]2O)C(C)(C)[C@@H]4CC[C@H]3[C@]2(C)C[C@@H]3O[C@]4(O)[C@H](OC(C)(C)[C@@H]4O)[C@@H](C)[C@@H]3[C@@]12C`, the IC50 [1] was > 10 µM, the IC50 [2] was > 10 µM and the IC50 [3] was > 10 µM. The IC50 (HeLa) was > 10 µM and the IC50 (MCF7) was > 10 µM.

In the case of `C[C@H](CC(=O)[C@@H]1OC1(C)C)[C@H]1C(=O)C[C@@]2(C)C3=CC[C@H]4C(C)(C)[C@@H](O[C@@H]5OC[C@@H](O)[C@H](O)[C@H]5O)CC[C@]4(O)CC3=CC[C@]12C`, the IC50 [1] is reported as > 10 µM, the IC50 [2] is reported as > 10 µM and the IC50 [3] is reported as > 10 µM. For the same compound, the IC50 (HeLa) was > 10 µM and the IC50 (MCF7) was > 10 µM.

In the case of `C[C@H](CC(=O)[C@@H](O)C(C)(C)O)[C@H]1C(=O)C[C@@]2(C)C3=CC[C@@H]4C(=CC[C@H](O)C4(C)C)CC3=CC[C@]12C`, the IC50 [1] is reported as > 10 µM, the IC50 [2] is reported as > 10 µM and the IC50 [3] is reported as > 10 µM. For the same compound, the IC50 (HeLa) was > 10 µM and the IC50 (MCF7) was > 10 µM.

For `C[C@H](CC(=O)[C@@H]1OC1(C)C)[C@H]1C(=O)C[C@@]2(C)C3=CC[C@H]4C(C)(C)[C@@H](O[C@@H]5OC[C@@H](O)[C@H](O)[C@H]5O)CC[C@@]4(O)CC3=CC[C@]12C`, the IC50 [1] was > 10 µM, the IC50 [2] was > 10 µM and the IC50 [3] was > 10 µM. The IC50 (HeLa) was > 10 µM and the IC50 (MCF7) was > 10 µM.

With `CC(=O)O[C@@H]1C[C@@]23C[C@@]24CC[C@H](O[C@@H]2OC[C@@H](O)[C@H](O)[C@H]2O)C(C)(C)[C@@H]4CC[C@H]3[C@]2(C)C[C@@H]3O[C@@]4(C[C@@H](C)[C@@H]3[C@@]12C)OC[C@]1(C)O[C@H]41` the IC50 [1] was > 10 µM, the IC50 [2] was > 10 µM and the IC50 [3] was > 10 µM. The IC50 (HeLa) was > 10 µM and the IC50 (MCF7) was > 10 µM.

For `CC(=O)O[C@@H]1C[C@@]23C[C@@]24CC[C@H](O[C@@H]2OC[C@@H](O)[C@H](O)[C@H]2O)C(C)(C)[C@@H]4CC[C@H]3[C@]2(C)[C@@H](O)[C@]34O[C@H](C[C@@H](C)[C@@H]3[C@@]12C)[C@@H](C(C)(C)O)O4`, the IC50 [1] was > 10 µM, the IC50 [2] was > 10 µM and the IC50 [3] was > 10 µM. The IC50 (HeLa) was > 10 µM and the IC50 (MCF7) was > 10 µM.

In the case of `C[C@H](CC(=O)[C@H](O)C(C)(C)O)[C@H]1C(=O)C[C@@]2(C)C3=CC[C@H]4C(C)(C)[C@@H](O[C@@H]5OC[C@@H](O)[C@H](O)[C@H]5O)CC[C@]4(O)CC3=CC[C@]12C`, the IC50 [1] is reported as > 10 µM, the IC50 [2] is reported as > 10 µM and the IC50 [3] is reported as > 10 µM. The IC50 (HeLa) was > 10 µM and the IC50 (MCF7) was > 10 µM.

For `C[C@H](CC(=O)[C@H](O)C(C)(C)O)[C@H]1C(=O)C[C@@]2(C)C3=CC[C@@H]4C(=CC[C@H](O)C4(C)C)CC3=CC[C@]12C`, the IC50 [1] was > 10 µM, the IC50 [2] was > 10 µM and the IC50 [3] was > 10 µM. The IC50 (HeLa) was > 10 µM and the IC50 (MCF7) was > 10 µM.

For `CC(=O)O[C@@H]1C[C@@]23C[C@@]24CC[C@H](O[C@@H]2OC[C@@H](O)[C@H](O)[C@H]2O)C(C)(C)[C@@H]4CC[C@H]3[C@]2(C)C[C@@H]3O[C@]4(C[C@@H](C)[C@@H]3[C@@]12C)O[C@H](O)[C@@]1(C)O[C@@H]41` [ACTEIN], the IC50 [1] was > 10 µM, the IC50 [2] was > 10 µM and the IC50 [3] was > 10 µM. For the same compound, the IC50 (HeLa) was > 10 µM and the IC50 (MCF7) was > 10 µM.
